Laboratory results: ChEMBL document CHEMBL5331144, “Design, Synthesis, and Biological Evaluation of 2-Hydroxy-4-phenylthiophene-3-carbonitrile as PD-L1 Antagonist and Its Comparison to Available Small Molecular PD-L1 Inhibitors” (J Med Chem, 2023)
Activity calls are given as the source filed them. The rule behind the calls is not given here.

Experiments:
[1] = biological target: Programmed cell death protein 1/Programmed cell death 1 ligand 1 (Homo sapiens) (UniProt Q15116+Q9NZQ7); experiment: Inhibition of human PD-1/PD-L1 interaction assessed as induction of PD-L1 dimerization at 1:1 molar ratio by 1H-15N HMQC NMR analysis; format: protein-complex assay
Summary of the method: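 Recombinant human PD-L1 (residues 18–134), expressed in E. coli BL21(DE3), refolded and purified by SEC in PBS pH 7.4. 1D and 2D NMR spectra recorded for apo protein and with ligand at 1:1 molar ratio.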

Jurkat = experiment: Cytotoxicity against human Jurkat T cells overexpressing PD-1 with luciferase reporter under the control of NFAT promoter at higher concentration incubated for 48 hrs by redox dye mix based analysis; format: toxicity, cell-based
Summary of the method: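 Jurkat PD-1 effector cells (PD-1 overexpressing, luciferase reporter under NFAT promoter), 5000 cells/well, grown in RPMI 1640 with 10% FBS and 2 mM L-glutamine. Exposed 48 h to increasing compound concentrations, with DMSO held constant; DMSO alone as control. Values are mean ± SD of at least three independent experiments.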

[2] = Ex vivo biodistribution in formalin fixed paraffin embedded tumor of human NCI-H358 cells expressing PD-L1 by immunohistochemistry staining based analysis relative to control; format: ADME, Neoplasm
Summary of the method: (§1)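 FFPE xenograft tumours (ES2 or H358, PD-L1+/– knockout pairs) cut to 4 μm, deparaffinized at 60 °C with xylene, rehydrated, citrate pH 6.0 heat retrieval. Autoradiography: 30 min incubation with freshly formulated 18F-tracer at 0.2 MBq/mL, washed with cold PBS and water, dried, phosphor-plate exposure and quantification. Adjacent sections stained by IHC with anti-PD-L1 (5 μg/mL, clone 28-8, 60 min), DAB, hematoxylin counterstain.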

[3] = Ex vivo drug localization in peripheral part of formalin fixed paraffin embedded tumor of human NCI-H358 cells expressing PD-L1 by immunohistochemistry staining based analysis; format: ADME, tissue-based, Neoplasm; summary of the method: as §1
[4] = Ex vivo biodistribution in snap-frozen human tonsils overexpressing PD-L1 by autoradiography; format: ADME, Tonsil
Summary of the method: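 Snap-frozen human tonsil sections, 10 min cold acetone, then 30 min incubation with freshly formulated 18F-tracer at 0.2 MBq/mL. Washed twice with cold PBS and once with water, dried, exposed to phosphor plates and quantified by phosphor imaging.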

[5] = Ex vivo biodistribution in formalin fixed paraffin embedded tumor of human ES2 cells expressing PD-L1 by immunohistochemistry staining based analysis relative to control; format: ADME, Neoplasm; details: es-2; summary of the method: as §1

Row | Drug uptake [2] | Drug uptake [3] | Drug uptake [4] | Drug uptake [5] | SMILES | inhibition [1] | Activity (Jurkat)
1 |  |  |  |  | N#Cc1c(-c2ccc(F)cc2)csc1OCc1ccc(CN)cc1 | Active | Toxic
2 | 40% | Active | Active |  | Cc1c(COc2cc(OCc3cccc(C#N)c3)c(CN3C[C@@H]([18F])C[C@@H]3C(=O)O)cc2Cl)cccc1-c1ccc2c(c1)OCCO2 |  | 
3 | 40% | Active | Active | Not Active | N#Cc1c(-c2ccc([18F])cc2)csc1OCc1ccc(CN)cc1 |  | 
4 |  |  |  |  | Cc1c(COc2cc(OCc3cccc(C#N)c3)c(CN3C[C@@H](F)C[C@@H]3C(=O)O)cc2Cl)cccc1-c1ccc2c(c1)OCCO2 |  | Toxic
5 |  |  |  |  | Cc1c(COc2cc(OCc3cccc(C#N)c3)c(CN3C[C@H](O)C[C@@H]3C(=O)O)cc2Cl)cccc1-c1ccc2c(c1)OCCO2 | Active | Toxic
